Measured values: ChEMBL document CHEMBL1122792, “Synthesis and biological evaluation of radiolabeled beta-ruthenocenylalanine” (J Med Chem, 1984)

Columns and labels:
Mus musculus [1] = assay: Distribution of Radioactivity in thymus of CD-1 Mice by intravenous administration of compound after 1 hr expressed as dose/gram; type: ADME, organism-based; settings: in vivo
How it was run: (§1)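 Female CD-1 mice, 7 1/2 weeks old (25-29 g), fed and watered ad libitum. Radiotracer in physiological saline, pH 7.4, filtered, injected via lateral tail vein under ether anesthesia. Tissues taken at 5 min, 1 h, 4 h or 1 day. Percent injected dose per gram calculated against assayed samples of the injected solution; mean with range reported.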

Mus musculus [2] = assay: Distribution of Radioactivity in liver of CD-1 Mice by intravenous administration of compound after 4 hour expressed as dose/gram; type: ADME, organism-based; settings: in vivo
How it was run: (§2)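 Female CD-1 mice, 7 1/2 weeks old (25-29 g), fed and watered ad libitum. Agent given in physiological saline, pH adjusted to 7.4 and filtered, by lateral tail vein injection under ether anesthesia. Tissues collected at 5 min, 1 h, 4 h and 1 day. Injectate samples counted as standard; results as mean % injected dose/g with range.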

Rattus norvegicus [3] = assay: Distribution of Radioactivity in small intestine of Fisher 344 Rats by intravenous administration of compound after 1 day expressed as dose/gram; type: ADME, organism-based; settings: in vivo, 24 h
How it was run: (§3)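 Female Fischer 344 rats, 10-12 weeks old (170-200 g), food and water ad libitum; four rats per time point. About 6.3 μCi given in 0.05 mL saline (pH 7.4, filtered) by lateral tail vein under ether anesthesia. Tissues sampled at 5 min, 1 h, 4 h or 1 day. %ID/g computed from injectate standards; mean and range given.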

Rattus norvegicus [4] = assay: Distribution of Radioactivity in kidneys of Fisher 344 Rats by intravenous administration of compound after 1 day expressed as dose/gram; type: ADME, organism-based, Kidney; settings: in vivo, 24 h
How it was run: (§4)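 Female Fischer 344 rats, 10-12 weeks old (170-200 g), fed and watered ad libitum; four rats per time point. Each received ~6.3 μCi in 0.05 mL saline (pH 7.4, filtered), given by lateral tail vein under ether anesthesia. Tissues taken at 5 min, 1 h, 4 h and 1 day. Injectate standards used; values as mean % injected dose/g with range.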

Mus musculus [5] = assay: Distribution of Radioactivity in pancreas of CD-1 Mice by intravenous administration of compound after 1 hr expressed as dose/gram; type: ADME, organism-based; settings: in vivo; how it was run: as §2
Rattus norvegicus [6] = assay: Distribution of Radioactivity in stomach of Fisher 344 Rats by intravenous administration of compound after 4 hour expressed as dose/gram; type: ADME, organism-based; settings: in vivo; how it was run: as §3
Rattus norvegicus [7] = assay: Distribution of Radioactivity in liver of Fisher 344 Rats by intravenous administration of compound after 5 minutes expressed as dose/gram; type: ADME, organism-based; settings: in vivo; how it was run: as §4
Mus musculus [8] = assay: Distribution of Radioactivity in pancreas of CD-1 Mice by intravenous administration of compound after 4 hr expressed as dose/gram; type: ADME, organism-based; settings: in vivo; how it was run: as §2
Mus musculus [9] = assay: Distribution of Radioactivity in pancreas of CD-1 Mice by intravenous administration of compound after 5 minutes expressed as dose/gram; type: ADME, organism-based; settings: in vivo; how it was run: as §2
Mus musculus [10] = assay: Distribution of Radioactivity in adrenals of CD-1 Mice by intravenous administration of compound after 1 hr expressed as dose/gram; type: ADME, organism-based, Adrenal gland; settings: in vivo; how it was run: as §2
Mus musculus [11] = assay: Distribution of Radioactivity in liver of CD-1 Mice […] by intravenous administration of compound after 5 minutes expressed as dose/gram; type: ADME, organism-based; settings: in vivo; how it was run: as §2
Mus musculus [12] = assay: Distribution of Radioactivity in spleen of CD-1 Mice by intravenous administration of compound after 1 hr expressed as dose/gram; type: ADME, organism-based; settings: in vivo; how it was run: as §1
Mus musculus [13] = assay: Distribution of Radioactivity in stomach of CD-1 Mice by intravenous administration of compound after 5 minutes expressed as dose/gram; type: ADME, organism-based; settings: in vivo; how it was run: as §1
Rattus norvegicus [14] = assay: Distribution of Radioactivity in blood of Fisher 344 Rats by intravenous administration of compound after 5 minutes expressed as dose/gram; type: ADME, organism-based; settings: in vivo; how it was run: as §4
Rattus norvegicus [15] = assay: Distribution of Radioactivity in stomach of Fisher 344 Rats by intravenous administration of compound after 5 minutes expressed as dose/gram; type: ADME, organism-based; settings: in vivo; how it was run: as §3
Mus musculus [16] = assay: Distribution of Radioactivity in stomach of CD-1 Mice by intravenous administration of compound after 1 hr expressed as dose/gram; type: ADME, organism-based; settings: in vivo; how it was run: as §1
Mus musculus [17] = assay: Distribution of Radioactivity in blood of CD-1 Mice by intravenous administration of compound after 1 day expressed as dose/gram; type: ADME, organism-based; settings: in vivo, 24 h; how it was run: as §2
Mus musculus [18] = assay: Distribution of Radioactivity in small intestine of CD-1 Mice by intravenous administration of compound after 4 hr expressed as dose/gram; type: ADME, organism-based; settings: in vivo; how it was run: as §1
Rattus norvegicus [19] = assay: Distribution of Radioactivity in blood of Fisher 344 Rats by intravenous administration of compound after 4 hour expressed as dose/gram; type: ADME, organism-based; settings: in vivo; how it was run: as §4
Rattus norvegicus [20] = assay: Distribution of Radioactivity in small intestine of Fisher 344 Rats by intravenous administration of compound after 1 hour expressed as dose/gram; type: ADME, organism-based; settings: in vivo; how it was run: as §3
Rattus norvegicus [21] = assay: Distribution of Radioactivity in adrenals of Fisher 344 Rats by intravenous administration of compound after 4 hour expressed as dose/gram; type: ADME, organism-based, Adrenal gland; settings: in vivo; how it was run: as §4
Mus musculus [22] = assay: Distribution of Radioactivity in spleen of CD-1 Mice by intravenous administration of compound after 1 day expressed as dose/gram; type: ADME, organism-based; settings: in vivo, 24 h; how it was run: as §1
Mus musculus [23] = assay: Distribution of Radioactivity in lungs of CD-1 Mice by intravenous administration of compound after 4 hour expressed as dose/gram; type: ADME, organism-based, Lung; settings: in vivo; how it was run: as §2
Mus musculus [24] = assay: Distribution of Radioactivity in small intestine of CD-1 Mice by intravenous administration of compound after 1 hr expressed as dose/gram; type: ADME, organism-based; settings: in vivo; how it was run: as §2
Mus musculus [25] = assay: Distribution of Radioactivity in kidneys of CD-1 Mice by intravenous administration of compound after 1 hr expressed as dose/gram; type: ADME, organism-based, Kidney; settings: in vivo; how it was run: as §2
Rattus norvegicus [26] = assay: Distribution of Radioactivity in adrenals of Fisher 344 Rats by intravenous administration of compound after 5 minutes expressed as dose/gram; type: ADME, organism-based, Adrenal gland; settings: in vivo; how it was run: as §4
Rattus norvegicus [27] = assay: Distribution of Radioactivity in blood of Fisher 344 Rats by intravenous administration of compound after 1 day expressed as dose/gram; type: ADME, organism-based; settings: in vivo, 24 h; how it was run: as §4
Mus musculus [28] = assay: Distribution of Radioactivity in kidneys of CD-1 Mice by intravenous administration of compound after 5 minutes expressed as dose/gram; type: ADME, organism-based, Kidney; settings: in vivo; how it was run: as §2
Mus musculus [29] = assay: Distribution of Radioactivity in blood of CD-1 Mice by intravenous administration of compound after 1 hr expressed as dose/gram; type: ADME, organism-based; settings: in vivo; how it was run: as §2
Rattus norvegicus [30] = assay: Distribution of Radioactivity in pancreas of Fisher 344 Rats by intravenous administration of compound after 1 day expressed as dose/gram; type: ADME, organism-based; settings: in vivo, 24 h; how it was run: as §4
Mus musculus [31] = assay: Distribution of Radioactivity in thymus of CD-1 Mice by intravenous administration of compound after 1 day expressed as dose/gram; type: ADME, organism-based; settings: in vivo, 24 h; how it was run: as §1
Rattus norvegicus [32] = assay: Distribution of Radioactivity in adrenals of Fisher 344 Rats by intravenous administration of compound after 1 day expressed as dose/gram; type: ADME, organism-based, Adrenal gland; settings: in vivo, 24 h; how it was run: as §4
Mus musculus [33] = assay: Distribution of Radioactivity in adrenals of CD-1 Mice by intravenous administration of compound after 1 day expressed as dose/gram; type: ADME, organism-based, Adrenal gland; settings: in vivo, 24 h; how it was run: as §2
Rattus norvegicus [34] = assay: Distribution of Radioactivity in spleen of Fisher 344 Rats by intravenous administration of compound after 5 minutes expressed as dose/gram; type: ADME, organism-based; settings: in vivo; how it was run: as §3
Rattus norvegicus [35] = assay: Distribution of Radioactivity in kidneys of Fisher 344 Rats by intravenous administration of compound after 1 hour expressed as dose/gram; type: ADME, organism-based, Kidney; settings: in vivo; how it was run: as §4
Rattus norvegicus [36] = assay: Distribution of Radioactivity in thymus of Fisher 344 Rats by intravenous administration of compound after 4 hour expressed as dose/gram; type: ADME, organism-based; settings: in vivo; how it was run: as §3
Rattus norvegicus [37] = assay: Distribution of Radioactivity in thymus of Fisher 344 Rats by intravenous administration of compound after 1 hour expressed as dose/gram; type: ADME, organism-based; settings: in vivo; how it was run: as §3
Rattus norvegicus [38] = assay: Distribution of Radioactivity in liver of Fisher 344 Rats by intravenous administration of compound after 4 hour expressed as dose/gram; type: ADME, organism-based; settings: in vivo; how it was run: as §4
Rattus norvegicus [39] = assay: Distribution of Radioactivity in lungs of Fisher 344 Rats by intravenous administration of compound after 5 minutes expressed as dose/gram; type: ADME, organism-based, Lung; settings: in vivo; how it was run: as §4
Rattus norvegicus [40] = assay: Distribution of Radioactivity in stomach of Fisher 344 Rats by intravenous administration of compound after 1 day expressed as dose/gram; type: ADME, organism-based; settings: in vivo, 24 h; how it was run: as §3

Work on beta-[103,106Ru]Ruthenocenylalanine yielded an Injected (Mus musculus [1]) of 0.35%, an Injected (Mus musculus [2]) of 1.01% and an Injected (Rattus norvegicus [3]) of 0.044%. It also gave an Injected (Rattus norvegicus [4]) of 1.128%, an Injected (Mus musculus [5]) of 0.247% and an Injected (Rattus norvegicus [6]) of 0.028%. It also gave an Injected (Rattus norvegicus [7]) of 2.844%, an Injected (Mus musculus [8]) of 0.16% and an Injected (Mus musculus [9]) of 1.749%. For the same substance, the Injected (Mus musculus [10]) was 1.054%, the Injected (Mus musculus [11]) was 7.75% and the Injected (Mus musculus [12]) was 0.384%. The Injected (Mus musculus [13]) was 0.987%, the Injected (Rattus norvegicus [14]) was 1.949% and the Injected (Rattus norvegicus [15]) was 0.243%. For the same substance, the Injected (Mus musculus [16]) was 0.326%, the Injected (Mus musculus [17]) was 0.086% and the Injected (Mus musculus [18]) was 0.367%. It also gave an Injected (Rattus norvegicus [19]) of 0.134%, an Injected (Rattus norvegicus [20]) of 1.421% and an Injected (Rattus norvegicus [21]) of 0.047%. The Injected (Mus musculus [22]) was 0.189%, the Injected (Mus musculus [23]) was 0.47% and the Injected (Mus musculus [24]) was 2.641%. The Injected (Mus musculus [25]) was 4.59%, the Injected (Rattus norvegicus [26]) was 0.275% and the Injected (Rattus norvegicus [27]) was 0.051%. For the same substance, the Injected (Mus musculus [28]) was 15.745%, the Injected (Mus musculus [29]) was 1.039% and the Injected (Rattus norvegicus [30]) was 0.035%. For the same substance, the Injected (Mus musculus [31]) was 0.138%, the Injected (Rattus norvegicus [32]) was 0.044% and the Injected (Mus musculus [33]) was 0.556%. The Injected (Rattus norvegicus [34]) was 0.355%, the Injected (Rattus norvegicus [35]) was 2.717% and the Injected (Rattus norvegicus [36]) was 0.035%. For the same substance, the Injected (Rattus norvegicus [37]) was 0.13%, the Injected (Rattus norvegicus [38]) was 0.278% and the Injected (Rattus norvegicus [39]) was 1.123%. It also gave an Injected (Rattus norvegicus [40]) of 0.023%.
